Assay outcomes as filed in PubChem.
ANO1 block = mouse TMEM16A channel inhibition, primary screen; HEK293 TMEM16A/YFP iodide influx fluorescence, ionomycin; Q8BHY3; normalized B-score (activity score, 25-100; higher = stronger inhibition) at 10 µM; 310,000 compounds, 1.2% hits;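 active = ratio plate-corrected score three or more library SD toward inhibition, starting fluorescence score within five deviations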;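 also: score derived from kinetic fluorescence span divided by baseline fluorescence per well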
SR-BI DiI inh = blocks mouse SR-BI lipid uptake from DiI-HDL; Q61009; ldlA[mSR-BI] CHO cells, DiI-HDL uptake fluorescence, 3 h; 320,000 compounds, 0.96% hits; AID 488896; inhibition, % at 12.5 µM;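 active = mean replicate inhibition of at least 70% and a set share of replicates each scoring 70 or more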;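 also: 0% = median of neutral control wells and 100% = median of positive control wells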
Kir21 block = blocks the mouse Kir2.1 inward-rectifier potassium channel. P35561. HEK293-Kir2.1, FluxOR thallium flux fluorescence; stronger effect = lower value. B-score at 10 µM. 310,000 compounds, 0.85% hits;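 active = fluorescence ratio B-score at or below minus 3 SD of library scores, with starting-brightness B-score within 2 SD, cut at about -4.2 in these data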;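 also: channel flux triggered by added potassium and thallium sulfate stimulus; B-score of peak minus minimum fluorescence over baseline after thallium stimulus; more negative B-score means stronger Kir2.1 block with less thallium influx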
Target sequence (P35561 whole entry, looked up): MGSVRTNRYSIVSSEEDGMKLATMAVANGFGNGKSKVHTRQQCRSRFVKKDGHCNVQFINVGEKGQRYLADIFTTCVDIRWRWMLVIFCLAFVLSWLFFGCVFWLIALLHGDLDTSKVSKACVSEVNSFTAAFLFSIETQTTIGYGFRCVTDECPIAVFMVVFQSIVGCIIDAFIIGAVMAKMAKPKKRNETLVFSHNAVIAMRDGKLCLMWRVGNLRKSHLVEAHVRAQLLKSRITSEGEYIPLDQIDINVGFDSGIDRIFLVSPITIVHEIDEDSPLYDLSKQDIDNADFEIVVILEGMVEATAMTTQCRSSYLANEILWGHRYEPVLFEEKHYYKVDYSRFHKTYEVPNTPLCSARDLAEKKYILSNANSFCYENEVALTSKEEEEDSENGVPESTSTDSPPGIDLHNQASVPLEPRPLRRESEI
DNA FID counter = displaces DNA intercalator in HCV helicase counter-screen. DNA fluorescent intercalator displacement, fluorescence. inhibition, % at 7.9 µM. 290,000 compounds, 0.17% hits; in the data active = inhibition above about 37%;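 also: 0% = vehicle and 100% = reference compound; higher means more ethidium bromide displaced from hairpin DNA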
SR-BI uptake up = SR-BI HDL lipid transfer activation; CHO ldlA[mSR-BI] cells, DiI-HDL uptake fluorescence, 3 h; 100 = double the neutral-control signal; activation, % at 12.5 µM; AID 504775; 320,000 compounds, 0.096% hits;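 active = mean replicate activation of at least 60% and every replicate at or above 60%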;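 also: 0% = median plate neutral-control signal and 100% = twice that signal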
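Assay system: CHO ldlA[mSR-BI] cells, LDL receptor-null, SR-BI overexpressing; medium: Ham's F12 with 0.5% BSA, HEPES 25 mM, pH 7.4; also added: DiI-HDL 10 µg/mL; timing: 3 h uptake period with compound, 37 °C; signal: DiI fluorescence, bottom read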
TMEM16A act = mouse TMEM16A channel activation, primary screen | Q8BHY3 | HEK293 TMEM16A/YFP-H148Q/I152L, iodide quench fluorescence; stronger effect = lower value | B-score at 10 µM | 340,000 compounds, 0.3% hits;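 active = fluorescence-ratio B-score plate-corrected deviation score at least 3 library SD below zero, with starting fluorescence score within 5 deviations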;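 also: channel opened by trigger with iodide after compound preincubation; score built on the fluorescence ratio of max minus min over baseline; more negative score means more quench and so TMEM16A activation or potentiation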
An asterisk follows results filed as active; i = inactive; . = no result shown. In the library only some 3% were active in any assay of this set; here they are far more common.

SMILES	ANO1 block	SR-BI DiI inh	Kir21 block	DNA FID counter	SR-BI uptake up	TMEM16A act
COc1ccc(/C=C/C(=O)Nc2cccc(N3CCOCC3)c2)cc1OC	i	76*	0.21	-31	-76	i
COc1ccc(C(=O)NC(=S)NNC(=O)[C@H]2C[C@@H]2c2ccccc2)cc1OC	i	66	0.31	-7	-66	i
CC1(c2nnc(-c3ccc(F)cc3)o2)CC(c2ccncc2)=NO1 (configuration not stated)	i	.	0.57	.	.	.
O=C(O)c1cc(-c2ccc3c(c2)OCCO3)n[nH]1	i	-9	0.23	3	9	i
Cc1nnc(SCC(=O)N2CCN(S(=O)(=O)c3ccc(Cl)cc3)CC2)n(N)c1=O	i	-14	0.76	-8	14	-17*
COc1cc(OC)cc(-c2oc(=O)c3cc(OC)c(OC)cc3c2C#CCCCO)c1	.	39	.	.	-39	i
COc1ccc(-c2cnc3c(c2)CCC3(C#N)C#N)cc1	i	26	0.06	-3	-26	i
CC(C)(C)OC(=O)N1CCC[C@H]1c1nnc(SCc2cccc(Cl)c2)o1	i	10	-8.6*	-40	-10	i
O=C(Nc1ccc(Br)c(C(F)(F)F)c1)c1ccc(C(F)(F)F)cc1	i	.	0.81	4	.	-13*
Cc1occc1-c1nnc(SCC(=O)c2ccc3c(c2)OCCO3)n1CC1CCCO1 (configuration not stated)	i	.	-1.5	-36	.	i
CC(C)=CCc1c(O)ccc2c1OC(c1ccc(O)c(O)c1)CC2=O (configuration not stated)	i	3	-7.1*	-10	-3	i
Cc1ccccc1OCCCSc1nc2ccccc2[nH]1	i	23	1.3	-6	-23	i
COc1ccc(Cl)cc1NC(=O)c1cccc([N+](=O)[O-])c1O	.	2	.	.	-2	i
COc1ccc(CCNC(=O)CCC(=O)N2CCOc3ccc(C)cc32)cc1OC	i	11	-0.51	-30	-11	i
NC(=O)CSc1nc2cc(Cl)ccc2c(=O)n1C1CCCCC1	i	-21	-0.29	-26	21	i
CC1CCCC(C)N1C(=O)CSCc1ccc(Cl)cc1 (configuration not stated)	i	14	-4.9*	-14	-14	i
c1ccc(COc2ccccc2CNC2CCCC2)cc1	i	-5	-2.9	10	5	i
Cn1cc[nH]c1=S	.	-24	.	-4	24	-13*
CNc1sc(C(=O)c2cccs2)c(N)c1-c1nc2ccccc2s1	i	95*	-2	12	-95	i
Cc1ccc(C(=O)NNC(=O)c2ccccc2O)cc1S(=O)(=O)N1CCCCC1	i	78*	-0.02	.	-78	i
CC(=O)/C(C#N)=C1\NC(=O)C(Cc2ccc(F)cc2)S1 (configuration not stated)	i	-21	1.4	-4	21	i
CS(=O)(=O)NN1C(=O)c2ccccc2NC1c1cccc(O)c1 (configuration not stated)	i	6	0.43	1	-6	i
CCCn1c(-c2ccc(OC)cc2)nc2ccccc21	i	15	-4.5*	-11	-15	i
Cc1ccc(NC(=O)c2ccccc2OCC(=O)c2ccccc2)cc1	i	78*	-1.2	4	-78	i
Cn1c(N2CCN(c3ccccn3)CC2)nc2c1c(=O)n(Cc1ccc(Cl)cc1)c(=O)n2C	100*	5	.	-2	-5	i
SMILES	ANO1 block	SR-BI DiI inh	Kir21 block	DNA FID counter	SR-BI uptake up	TMEM16A act
COC(=O)c1cccc(CSc2nnc(-c3ccco3)n2-c2ccccc2)c1	i	8	-6.8*	-30	-8	i
Cn1cc(C(c2ccccc2OCC(=O)O)c2cn(C)c3ccccc23)c2ccccc21	25*	16	0.82	-15	-16	i
CC(C)(C)OC(=O)N1CCC[C@H]1c1nnc(SCc2ccc(Cl)cc2)o1	i	-28	-7.5*	-40	28	i
Fc1ccc(Cn2cccc2C2=NC(c3ccccc3)CO2)cc1 (configuration not stated)	i	-3	-5.9*	4	3	i
COc1ccc(CCNC(=O)C2CCCN(c3nc4ccccc4s3)C2)cc1OC (configuration not stated)	i	79*	-0.51	-54	-79	i
Cc1ccc(-n2c(C)cc(/C=N/NC(=O)c3ccncc3)c2C)cc1	i	30	0.51	-8	-30	i
Nc1nnc(CC(=O)Nc2ccccc2)s1	i	-4	-0.81	-7	4	i
COc1ccccc1NC(=O)COC(=O)Cc1c[nH]c2ccccc12	i	2	-1.6	-8	-2	i
CCC(=O)Nc1ccc2c(c1)Cc1cc(NC(=O)CC)ccc1-2	i	74*	1.2	-14	-74	i
CN(C)CCCN(C(=O)COc1ccccc1)c1nc2ccc(Cl)cc2s1	i	.	-2.1	11	.	-6*
COc1ccc(OC)c(/C=C/C(=O)Nc2cccc(S(=O)(=O)N3CCCC3)c2)c1	i	87*	0.02	-9	-87	i
COc1cccc(NC(=O)c2ccc(CN3CCc4ccccc4C3)cc2)c1	i	17	0.25	4	-17	i
O=C(OCC(=O)N1CCC(Cc2ccccc2)CC1)c1ccccc1O	.	11	.	.	-11	i
O=C(Nc1ccc2oc(=O)ccc2c1)c1ccc(-c2ccccc2[N+](=O)[O-])o1	i	78*	-0.01	-3	-78	i
O=C(COC(=O)c1ccccc1)Nc1cccc(S(=O)(=O)NC2=NCCCCC2)c1	i	-3	1.5	-16	3	i
COC(=O)NNC(=O)c1ccc(Cl)cc1Cl	i	-19	-1.8	-1	19	i
Cc1ccc(C(=O)N2CCN(S(=O)(=O)c3sc(C(=O)O)c(C)c3C(=O)O)CC2)s1	.	-17	.	.	17	i
